Blank lines part the entries; values can stand above or below the molecule they belong to.
Key:
[1] = target: CDK2-cyclin A (Homo sapiens, UniProt P20248+P24941); test: GST pull down, CDK2-cyclin A; format: binding; details: 25 mM HEPES pH 7.5, 150 mM NaCl, 1 mM DTT, 0.01% NP-40; 1 h, 4°C; SDS-PAGE; three experiments; Figure 1B
In short: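 Bacterially expressed proteins: CDK2 (1–298) as a GST fusion, cyclin A (1–432 or 173–432) as a 6XHis fusion. […] Incubated 1 h at 4 °C with mild agitation, washed three times in binding buffer, and bound material analysed by SDS-PAGE; repeated 2–3 times.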

[2] = target: CDK2-cyclin A (Surface 2, hydrophobic patch); test: Fluorescence polarization displacement of FITC-p27^27−36 from CDK2-cyclin A; format: binding, human

B1: Skp2^Δ1−88: Skp2 lacking the first 88 residues (protein)
chain 1: RENFPGVSWDSLPDELLLGIFSCLCLPELLKVSGVCKRWYRLASDESLWQTLDLTGKNLHPDVTGRLLSQGVIAFRCPRSFMDQPLAEHFSPFRVQHMDLSNSVIEVSTLHGILSQCSKLQNLSLEGLRLSDPIVNTLAKNSNLVRLNLSGCSGFSEFALQTLLSSCSRLDELNLSWCFDFTEKHVQVAVAHVSETITQLNLSGYRKNLQKSDLSTLVRRCPNLVHLDLSDSVMLKNDCFQEFFQLNYLQHLSLSRCYDIIPETLLELGEIPTLKTLQVFGIVPDGTLQLLKEALPHLQINCSHFTTIARPTIGNKKNQEIWGIKCRLTLQKPSCL
chain 2: MPSIKLQSSDGEIFEVDVEIAKQSVTIKTMLEDLGMDPVPLPNVNAAILKKVIQWCTHHKDDPGSGGTDDIPVWDQEFLKVDQGTLFELILAANYLDIKGLLDVTCKTVANMIKGKTPEEIRKTFNIKNDFTEEEEAQVRKENQWCEEK
modifications: left off: GST, end not stated, kept | His6, end not stated, state not stated
pull down / binding of CDK2-cyclin A^173−432 with or without Cks1 [1]: could not bind CDK2-cyclin A in the absence of Cks1

IC50 ([2]; 25 nM FITC-p27^27−36, CDK2-cyclin A 6.25 μM, HEPES pH 7.5, 30 min, N=4, Figure 3E): not determinable
displacement of FITC-p27^27−36 (in words) ([2]; CDK2-cyclin A 6.25 μM, N=4, Figure 3E): greatly compromised for this function
B2: F79A/I81A/R83A: full length Skp2 (Skp1-Skp2^1−424) with Motif 2 mutation F79A/I81A/R83A (protein)
chain 1: MHRKHLQEIPDLSSNVATSFTWGWDSSKTSELLSGMGVSALEKEEPDSENIPQELLSNLGHPESPPRKRLKSKGSDKDAVAVARPKLNRENFPGVSWDSLPDELLLGIFSCLCLPELLKVSGVCKRWYRLASDESLWQTLDLTGKNLHPDVTGRLLSQGVIAFRCPRSFMDQPLAEHFSPFRVQHMDLSNSVIEVSTLHGILSQCSKLQNLSLEGLRLSDPIVNTLAKNSNLVRLNLSGCSGFSEFALQTLLSSCSRLDELNLSWCFDFTEKHVQVAVAHVSETITQLNLSGYRKNLQKSDLSTLVRRCPNLVHLDLSDSVMLKNDCFQEFFQLNYLQHLSLSRCYDIIPETLLELGEIPTLKTLQVFGIVPDGTLQLLKEALPHLQINCSHFTTIARPTIGNKKNQEIWGIKCRLTLQKPSCL
chain 2: MPSIKLQSSDGEIFEVDVEIAKQSVTIKTMLEDLGMDPVPLPNVNAAILKKVIQWCTHHKDDPGSGGTDDIPVWDQEFLKVDQGTLFELILAANYLDIKGLLDVTCKTVANMIKGKTPEEIRKTFNIKNDFTEEEEAQVRKENQWCEEK
modifications: left off: GST, end not stated, cleaved | His6, end not stated, cleaved

loss of displacement effectiveness versus wild-type ([2]; mutant versus wild-type Skp2^1−424, FITC-p27^27−36, Figure 4F): 3 fold
B3: 4A mutant of Skp2^1−424: full-length Skp2 with L32A/L33A/S39A/L41A (Motif 1 mutant) (protein)
chain 1: MHRKHLQEIPDLSSNVATSFTWGWDSSKTSEAASGMGVAAAEKEEPDSENIPQELLSNLGHPESPPRKRLKSKGSDKDFVIVRRPKLNRENFPGVSWDSLPDELLLGIFSCLCLPELLKVSGVCKRWYRLASDESLWQTLDLTGKNLHPDVTGRLLSQGVIAFRCPRSFMDQPLAEHFSPFRVQHMDLSNSVIEVSTLHGILSQCSKLQNLSLEGLRLSDPIVNTLAKNSNLVRLNLSGCSGFSEFALQTLLSSCSRLDELNLSWCFDFTEKHVQVAVAHVSETITQLNLSGYRKNLQKSDLSTLVRRCPNLVHLDLSDSVMLKNDCFQEFFQLNYLQHLSLSRCYDIIPETLLELGEIPTLKTLQVFGIVPDGTLQLLKEALPHLQINCSHFTTIARPTIGNKKNQEIWGIKCRLTLQKPSCL
chain 2: MPSIKLQSSDGEIFEVDVEIAKQSVTIKTMLEDLGMDPVPLPNVNAAILKKVIQWCTHHKDDPGSGGTDDIPVWDQEFLKVDQGTLFELILAANYLDIKGLLDVTCKTVANMIKGKTPEEIRKTFNIKNDFTEEEEAQVRKENQWCEEK
modifications: left off: GST, end not stated, cleaved | His6, end not stated, cleaved

— article PMC8419023 (Structure (London, England : 1993), 2021)
